Data reported in ChEMBL document CHEMBL1944532, “Synthesis and evaluation of anticancer activity of some novel 6-aryl-2-(p-sulfamylphenyl)-pyridazin-3(2H)-ones” (Eur J Med Chem, 2012).
Activity calls are given as the source filed them. The calls are words filed in the database; no cut-off is given here.

What was measured:
NCI-H23 = test: Cytotoxicity against human NCI-H23 cells assessed as cell growth at 10 uM after 48 hrs by SRB assay; type: functional; details: NCI-H23, 48 h, read-out: Activity
Method in brief: (§1)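 NCI primary single-dose screen at 10^-5 M against the full panel of about 60 human tumor cell lines. Cells were in RPMI-1640 with 5% fetal calf serum and 2 mM L-glutamine and preincubated 24 h. Compound was given in DMSO with 48 h exposure. Growth was estimated by sulforhodamine B protein assay.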

OVCAR-8 = test: Cytotoxicity against human OVCAR8 cells assessed as cell growth at 10 uM after 48 hrs by SRB assay; type: functional; details: OVCAR-8, 48 h, read-out: Activity; method in brief: as §1
Hs-578T = test: Cytotoxicity against human Hs578T cells assessed as cell growth at 10 uM after 48 hrs by SRB assay; type: functional; details: read-out: Activity
Method in brief: (§2)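 NCI primary single-dose screen at 10^-5 M against the ~60 human tumour cell line panel. Cells grown in RPMI-1640 with 5% fetal calf serum and 2 mM L-glutamine and pre-incubated 24 h before compound addition. Compound added from DMSO solution with 48 h exposure. Growth read by sulforhodamine B protein staining.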

SW-620 [1] = test: Cytotoxicity against human SW620 cells assessed as cell growth at 10 uM after 48 hrs by SRB assay; type: functional; details: SW-620, 48 h, read-out: Activity
Method in brief: (§3)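 NCI primary one-dose screen at 10^-5 M against the full panel of about 60 human tumour cell lines, run to the NCI Drug Evaluation Branch protocol.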

RPMI-8226 [2] = test: Cytotoxicity against human RPMI8226 cells assessed as cell growth at 10 uM after 48 hrs by SRB assay; type: functional; details: RPMI-8226, 48 h, read-out: Activity; method in brief: as §1
UACC-62 [3] = test: Cytotoxicity against human UACC62 cells after 48 hrs by SRB assay; type: functional; details: UACC-62, 48 h
Method in brief: (§4)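 NCI 60-cell-line five-dose screen. Cells were grown in 1640 medium with 5% fetal calf serum and 2 mM L-glutamine, with inoculum density set by cell line, and pre-incubated 24 h. Compound in DMSO was added at 10^-4 to 10^-8 M (10-fold steps) with 48 h continuous exposure. Growth was read by SRB protein assay, and GI50, TGI and LC50 were derived from dose-response.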

NCI-H226 = test: Cytotoxicity against human NCI-H226 cells assessed as cell growth at 10 uM after 48 hrs by SRB assay; type: functional; details: NCI-H226, 48 h, read-out: Activity; method in brief: as §1
T47D = test: Cytotoxicity against human T47D cells assessed as cell growth at 10 uM after 48 hrs by SRB assay; type: functional; details: read-out: Activity; method in brief: as §3
HCC 2998 [4] = test: Cytotoxicity against human HCC2998 cells after 48 hrs by SRB assay; type: functional; details: HCC 2998, 48 h
Method in brief: (§5)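 NCI ~60-line panel in RPMI-1640 with 5% fetal calf serum and 2 mM L-glutamine, pre-incubated 24 h. Compound in DMSO tested at five 10-fold concentrations (10^-4 to 10^-8 M) with 48 h continuous exposure. Growth measured by sulforhodamine B protein assay. GI50 (50% net growth inhibition), TGI (total inhibition) and LC50 (50% net cell death) derived from dose-response.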

RPMI-8226 [5] = test: Cytotoxicity against human RPMI8226 cells after 48 hrs by SRB assay; type: functional; details: RPMI-8226, 48 h
Method in brief: (§6)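 NCI five-dose screen on the ~60-line human tumor panel. Cells grown in RPMI-1640 with 5% fetal calf serum and 2 mM L-glutamine, seeded at line-dependent density and preincubated 24 h. Compound added from DMSO at 10-fold dilutions from 10^-4 to 10^-8 M, continuous exposure 48 h. Growth read by sulforhodamine B protein stain. GI50, TGI and LC50 derived per line.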

UACC-62 [6] = test: Antitumor activity against human UACC62 cells implanted in mouse dosed qd for 4 days by formazan dye-based hollow fiber assay; type: functional, organism-based
Method in brief: (§7)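 Cells grown inside polyvinylidene fluoride hollow fibers; each line implanted into both intraperitoneal and subcutaneous compartments in mice. Compound given ip at two doses on a QD x 4 schedule. Fibers then recovered and viable cell mass measured by formazan dye conversion. Scored 2 per dose giving ≥50% reduction in viable cell mass (%T/C 50).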

M14 = test: Cytotoxicity against human M14 cells assessed as cell growth at 10 uM after 48 hrs by SRB assay; type: functional; details: M14, 48 h, read-out: Activity; method in brief: as §1
SW-620 [7] = test: Cytotoxicity against human SW620 cells after 48 hrs by SRB assay; type: functional; details: SW-620, 48 h; method in brief: as §4
OVCAR-3 = test: Antitumor activity against human OVCAR3 cells implanted in mouse dosed qd for 4 days by formazan dye-based hollow fiber assay; type: functional, organism-based; method in brief: as §7
K562 = test: Cytotoxicity against human K562 cells assessed as cell growth at 10 uM after 48 hrs by SRB assay; type: functional; details: K562, 48 h, read-out: Activity; method in brief: as §2
ACHN = test: Cytotoxicity against human ACHN cells after 48 hrs by SRB assay; type: functional; method in brief: as §5
SF-539 [8] = test: Cytotoxicity against human SF539 cells after 48 hrs by SRB assay; type: functional; details: SF-539, 48 h; method in brief: as §6
SF-539 [9] = test: Cytotoxicity against human SF539 cells assessed as cell growth at 10 uM after 48 hrs by SRB assay; type: functional; details: SF-539, 48 h, read-out: Activity; method in brief: as §1
CAKI-1 = test: Cytotoxicity against human Caki1 cells assessed as cell growth at 10 uM after 48 hrs by SRB assay; type: functional; details: CAKI-1, 48 h, read-out: Activity; method in brief: as §2
RXF 393 = test: Cytotoxicity against human RXF393 cells after 48 hrs by SRB assay; type: functional; details: RXF 393, 48 h; method in brief: as §6
SF-268 = test: Cytotoxicity against human SF268 cells after 48 hrs by SRB assay; type: functional; details: SF-268, 48 h; method in brief: as §6
HCC 2998 [10] = test: Cytotoxicity against human HCC2998 cells assessed as cell growth at 10 uM after 48 hrs by SRB assay; type: functional; details: HCC 2998, 48 h, read-out: Activity; method in brief: as §2
SK-MEL-2 = test: Cytotoxicity against human SK-MEL-2 cells after 48 hrs by SRB assay; type: functional; details: SK-MEL-2, 48 h; method in brief: as §6
CCRF-CEM = test: Cytotoxicity against human CCRF-CEM cells after 48 hrs by SRB assay; type: functional; method in brief: as §5

Structure (SMILES): CCc1ccc(-c2ccc(=O)n(-c3ccc(S(N)(=O)=O)cc3)n2)cc1
- growth at 10 µM (NCI-H23): 59.9%
- growth at 10 µM (OVCAR-8): 51.2%
- growth at 10 µM (Hs-578T): 28.6%
- growth at 10 µM (SW-620 [1]): 35%
- growth at 10 µM (RPMI-8226 [2]): -29.9%
- LC50 (UACC-62 [3]): > 100 µM
- GI50 (UACC-62 [3]; read-out: GI50): 0.724 µM
- GI50 (UACC-62 [3]; read-out: pGI50 (converted)): 0.724 µM
- TGI (UACC-62 [3]; read-out: pTGI): > 100 µM
- growth at 10 µM (NCI-H226): 94.1%
- growth at 10 µM (T47D): 33.4%
- LC50 (HCC 2998 [4]): > 100 µM
- GI50 (HCC 2998 [4]; read-out: GI50): 2.62 µM
- GI50 (HCC 2998 [4]; read-out: pGI50 (converted)): 2.63 µM
- TGI (HCC 2998 [4]; read-out: pTGI): > 100 µM
- LC50 (RPMI-8226 [5]): > 100 µM
- GI50 (RPMI-8226 [5]; read-out: GI50): 0.479 µM
- GI50 (RPMI-8226 [5]; read-out: pGI50 (converted)): 0.479 µM
- TGI (RPMI-8226 [5]; read-out: pTGI (converted)): 8.51 µM
- Activity (UACC-62 [6]): inactive
- growth at 10 µM (M14): 17.7%
- LC50 (SW-620 [7]): > 100 µM
- GI50 (SW-620 [7]; read-out: GI50): 0.454 µM
- GI50 (SW-620 [7]; read-out: pGI50 (converted)): 0.457 µM
- TGI (SW-620 [7]; read-out: pTGI): > 100 µM
- Activity (OVCAR-3): inactive
- growth at 10 µM (K562): 11%
- GI50 (ACHN): 10.5 µM
- CC50 (ACHN; read-out: pLC50 (the source's name) (converted)): > 100 µM
- TGI (ACHN; read-out: pTGI): > 100 µM
- LC50 (SF-539 [8]): > 100 µM
- GI50 (SF-539 [8]; read-out: GI50): 1.84 µM
- GI50 (SF-539 [8]; read-out: pGI50 (converted)): 1.82 µM
- TGI (SF-539 [8]; read-out: pTGI (converted)): 22.9 µM
- growth at 10 µM (SF-539 [9]): 43.6%
- growth at 10 µM (CAKI-1): 36.6%
- LC50 (RXF 393): > 100 µM
- GI50 (RXF 393; read-out: GI50): 3.51 µM
- GI50 (RXF 393; read-out: pGI50 (converted)): 3.55 µM
- TGI (RXF 393; read-out: pTGI (converted)): 28.2 µM
- LC50 (SF-268): > 100 µM
- GI50 (SF-268; read-out: GI50): 4.25 µM
- GI50 (SF-268; read-out: pGI50 (converted)): 4.27 µM
- TGI (SF-268; read-out: pTGI (converted)): 47.9 µM
- growth at 10 µM (HCC 2998 [10]): 53.9%
- LC50 (SK-MEL-2): > 100 µM
- GI50 (SK-MEL-2; read-out: GI50): 10.7 µM
- GI50 (SK-MEL-2; read-out: pGI50 (converted)): 10.7 µM
- TGI (SK-MEL-2; read-out: pTGI (converted)): 72.4 µM
- LC50 (CCRF-CEM): > 100 µM
- GI50 (CCRF-CEM; read-out: GI50): 0.786 µM
- GI50 (CCRF-CEM; read-out: pGI50 (converted)): 0.794 µM
- TGI (CCRF-CEM; read-out: pTGI): > 100 µM
